Activity calls are given as the source filed them. The rule behind the calls is not given here. Where a SMILES comes first, the peptide text is derived from it. Bridges are numbered along the chain shown (N, C = ends). [ ]: non-standard residue; d: D form. Pro(3S-OH) = O=C(O)[C@H]1NCC[C@@H]1O; pGlu = O=C1CC[C@@H](C(=O)O)N1
Biological target: Sodium-dependent noradrenaline transporter (Homo sapiens, UniProt P23975)
Experiment: Displacement of [3H]nisoxetine from human NET expressed in COS7 cells
Type: cell-based
Settings: COS-7
Summary of the method: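 Membranes from COS-7 cells transfected with human NET were incubated with [3H]nisoxetine (4.3 nM) with or without peptide (1 nM to 100 μM, triplicate) for 1 h at RT. Filter-retained radioactivity was counted by liquid scintillation, and values are given as pIC50. Data are means of 2–5 experiments in triplicate; peptide concentration was set by calibrated HPLC at 214 nm.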

Sodium-dependent noradrenaline transporter, sequence (P23975 whole entry): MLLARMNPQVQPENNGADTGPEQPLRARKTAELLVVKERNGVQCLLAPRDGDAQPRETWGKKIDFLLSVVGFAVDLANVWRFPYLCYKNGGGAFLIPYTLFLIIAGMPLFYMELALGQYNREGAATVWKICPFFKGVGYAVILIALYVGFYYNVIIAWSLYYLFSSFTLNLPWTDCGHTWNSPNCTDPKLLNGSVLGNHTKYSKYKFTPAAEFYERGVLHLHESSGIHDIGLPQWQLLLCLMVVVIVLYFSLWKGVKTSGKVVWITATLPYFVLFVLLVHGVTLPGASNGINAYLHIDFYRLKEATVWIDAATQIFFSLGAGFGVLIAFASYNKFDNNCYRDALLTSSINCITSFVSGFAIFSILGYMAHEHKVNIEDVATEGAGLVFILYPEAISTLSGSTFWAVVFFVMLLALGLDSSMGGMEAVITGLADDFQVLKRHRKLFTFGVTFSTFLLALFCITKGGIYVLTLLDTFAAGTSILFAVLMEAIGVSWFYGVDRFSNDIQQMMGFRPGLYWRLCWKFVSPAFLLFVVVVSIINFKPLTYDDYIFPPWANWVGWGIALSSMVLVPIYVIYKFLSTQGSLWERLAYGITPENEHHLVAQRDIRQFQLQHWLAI

Compound | Activity
CC(C)C[C@@H]1NC(=O)[C@H](CCCCN)NC(=O)[C@H](Cc2ccc(O)cc2)NC(=O)CNC(=O)[C@@H]2CSSC[C@H](NC1=O)C(=O)N[C@@H](Cc1cnc[nH]1)C(=O)N1CC[C@H](O)[C@H]1C(=O)N[C@@H](C(=O)O)CSSC[C@H](NC(=O)[C@@H](NC(=O)CNC(=O)[C@@H]1CCC(=O)N1)C(C)C)C(=O)N2 | inactive
CC(C)C[C@@H]1NC(=O)[C@H](CCCCN)NC(=O)[C@H](Cc2ccc(O)cc2)NC(=O)CNC(=O)[C@@H]2CSSC[C@H](NC1=O)C(=O)N[C@@H](Cc1ccco1)C(=O)N1CC[C@H](O)[C@H]1C(=O)N[C@H](C(=O)O)CSSC[C@H](NC(=O)[C@@H](NC(=O)CNC(=O)[C@@H]1CCC(=O)N1)C(C)C)C(=O)N2 | Active
CC(C)C[C@@H]1NC(=O)[C@H](CCCCN)NC(=O)[C@H](Cc2ccc(O)cc2)NC(=O)CNC(=O)[C@H]2CSSC[C@@H](NC1=O)C(=O)N[C@@H](Cc1cnc[nH]1)C(=O)N1CC[C@H](O)[C@H]1C(=O)N[C@H](C(=O)O)CSSC[C@H](NC(=O)[C@@H](NC(=O)CNC(=O)[C@@H]1CCC(=O)N1)C(C)C)C(=O)N2 | inactive
CC(C)C[C@@H]1NC(=O)[C@H](CCCCN)NC(=O)[C@H]2CCCN2C(=O)CNC(=O)[C@@H]2CSSC[C@H](NC1=O)C(=O)N[C@@H](Cc1cnc[nH]1)C(=O)N1CC[C@H](O)[C@H]1C(=O)N[C@H](C(=O)O)CSSC[C@H](NC(=O)[C@@H](NC(=O)CNC(=O)[C@@H]1CCC(=O)N1)C(C)C)C(=O)N2 | inactive
COc1ccc(C[C@@H]2NC(=O)CNC(=O)[C@@H]3CSSC[C@H](NC(=O)[C@H](CC(C)C)NC(=O)[C@H](CCCCN)NC2=O)C(=O)N[C@@H](Cc2cnc[nH]2)C(=O)N2CC[C@H](O)[C@H]2C(=O)N[C@H](C(=O)O)CSSC[C@H](NC(=O)[C@@H](NC(=O)CNC(=O)[C@@H]2CCC(=O)N2)C(C)C)C(=O)N3)cc1 | Active
CC(C)C[C@@H]1NC(=O)[C@H](CCCCN)NC(=O)[C@H](Cc2ccccc2)NC(=O)CNC(=O)[C@@H]2CSSC[C@H](NC1=O)C(=O)N[C@@H](Cc1cnc[nH]1)C(=O)N1CC[C@H](O)[C@H]1C(=O)N[C@H](C(=O)O)CSSC[C@H](NC(=O)[C@@H](NC(=O)CNC(=O)[C@@H]1CCC(=O)N1)C(C)C)C(=O)N2 ([pGlu]GVCCGFKLCH[Pro(3S-OH)]C-OH; disulfide 4-13, 5-10) | inactive
CC(C)C[C@@H]1NC(=O)[C@H](CCCCN)NC(=O)[C@H](Cc2ccc(O)cc2)NC(=O)CNC(=O)[C@@H]2CSSC[C@H](NC1=O)C(=O)N[C@@H](Cc1ccc(O)cc1)C(=O)N1CC[C@H](O)[C@H]1C(=O)N[C@H](C(=O)O)CSSC[C@H](NC(=O)[C@@H](NC(=O)CNC(=O)[C@@H]1CCC(=O)N1)C(C)C)C(=O)N2 ([pGlu]GVCCGYKLCY[Pro(3S-OH)]C-OH; disulfide 4-13, 5-10) | Active
CC(C)C[C@@H]1NC(=O)[C@H](CCCCN)NC(=O)[C@H](Cc2ccc(O)cc2)NC(=O)CNC(=O)[C@@H]2CSSC[C@H](NC1=O)C(=O)N[C@@H](Cc1cnc[nH]1)C(=O)N[C@H](CC(=O)O)C(=O)N[C@H](C(=O)O)CSSC[C@H](NC(=O)[C@@H](NC(=O)CNC(=O)[C@@H]1CCC(=O)N1)C(C)C)C(=O)N2 | inactive
CC(C)C[C@@H]1NC(=O)[C@H](CCCCN)NC(=O)[C@H](CO)NC(=O)CNC(=O)[C@@H]2CSSC[C@H](NC1=O)C(=O)N[C@@H](Cc1cnc[nH]1)C(=O)N1CC[C@H](O)[C@H]1C(=O)N[C@H](C(=O)O)CSSC[C@H](NC(=O)[C@@H](NC(=O)CNC(=O)[C@@H]1CCC(=O)N1)C(C)C)C(=O)N2 ([pGlu]GVCCGSKLCH[Pro(3S-OH)]C-OH; disulfide 4-13, 5-10) | inactive
CC(C)C[C@@H]1NC(=O)[C@H](CCCCN)NC(=O)[C@H](CCC(N)=O)NC(=O)CNC(=O)[C@@H]2CSSC[C@H](NC1=O)C(=O)N[C@@H](Cc1cnc[nH]1)C(=O)N1CC[C@H](O)[C@H]1C(=O)N[C@H](C(=O)O)CSSC[C@H](NC(=O)[C@@H](NC(=O)CNC(=O)[C@@H]1CCC(=O)N1)C(C)C)C(=O)N2 ([pGlu]GVCCGQKLCH[Pro(3S-OH)]C-OH; disulfide 4-13, 5-10) | inactive
CC(C)C[C@@H]1NC(=O)[C@H](CCCCN)NC(=O)[C@H](CCCNC(=N)N)NC(=O)CNC(=O)[C@@H]2CSSC[C@H](NC1=O)C(=O)N[C@@H](Cc1cnc[nH]1)C(=O)N1CC[C@H](O)[C@H]1C(=O)N[C@H](C(=O)O)CSSC[C@H](NC(=O)[C@@H](NC(=O)CNC(=O)[C@@H]1CCC(=O)N1)C(C)C)C(=O)N2 ([pGlu]GVCCGRKLCH[Pro(3S-OH)]C-OH; disulfide 4-13, 5-10) | inactive
CC(C)C[C@@H]1NC(=O)[C@H](CCCCN)NC(=O)[C@H](Cc2c[nH]c3ccccc23)NC(=O)CNC(=O)[C@@H]2CSSC[C@H](NC1=O)C(=O)N[C@@H](Cc1cnc[nH]1)C(=O)N1CC[C@H](O)[C@H]1C(=O)N[C@H](C(=O)O)CSSC[C@H](NC(=O)[C@@H](NC(=O)CNC(=O)[C@@H]1CCC(=O)N1)C(C)C)C(=O)N2 | inactive
CC(C)C[C@@H]1NC(=O)[C@H](CCCCN)NC(=O)[C@H](Cc2ccc(O)cc2)NC(=O)CNC(=O)[C@@H]2CSSC[C@H](NC1=O)C(=O)N[C@@H](Cc1c[nH]c3ccccc13)C(=O)N1CC[C@H](O)[C@H]1C(=O)N[C@H](C(=O)O)CSSC[C@H](NC(=O)[C@@H](NC(=O)CNC(=O)[C@@H]1CCC(=O)N1)C(C)C)C(=O)N2 ([pGlu]GVCCGYKLCW[Pro(3S-OH)]C-OH; disulfide 4-13, 5-10) | Active
CCCC[C@@H]1NC(=O)[C@H](CCCCN)NC(=O)[C@H](Cc2ccc(O)cc2)NC(=O)CNC(=O)[C@@H]2CSSC[C@H](NC1=O)C(=O)N[C@@H](Cc1cnc[nH]1)C(=O)N1CC[C@H](O)[C@H]1C(=O)N[C@H](C(=O)O)CSSC[C@H](NC(=O)[C@@H](NC(=O)CNC(=O)[C@@H]1CCC(=O)N1)C(C)C)C(=O)N2 | Active
CC(C)C[C@@H]1NC(=O)[C@H](CCCCN)NC(=O)[C@H](Cc2ccc(O)cc2)NC(=O)CNC(=O)[C@@H]2CSSC[C@H](NC1=O)C(=O)N[C@@H](Cc1cccnc1)C(=O)N1CC[C@H](O)[C@H]1C(=O)N[C@H](C(=O)O)CSSC[C@H](NC(=O)[C@@H](NC(=O)CNC(=O)[C@@H]1CCC(=O)N1)C(C)C)C(=O)N2 | Active
COc1ccc(C[C@@H]2NC(=O)CNC(=O)[C@@H]3CSSC[C@H](NC(=O)[C@H](CC(C)C)NC(=O)[C@H](CCCCN)NC(=O)[C@H](Cc4ccc(O)cc4)NC2=O)C(=O)N[C@@H](Cc2c[nH]c4ccccc24)C(=O)N2CC[C@H](O)[C@H]2C(=O)N[C@H](C(=O)O)CSSC[C@H](NC(=O)[C@@H](NC(=O)CNC(=O)[C@@H]2CCC(=O)N2)C(C)C)C(=O)N3)cc1 ([pGlu]GVCCGY(Me)YKLCW[Pro(3S-OH)]C-OH; disulfide 4-14, 5-11) | Active
CC(C)C[C@@H]1NC(=O)[C@H](CCCCN)NC(=O)[C@@H](Cc2ccc(O)cc2)NC(=O)CNC(=O)[C@@H]2CSSC[C@H](NC1=O)C(=O)N[C@@H](Cc1cnc[nH]1)C(=O)N1CC[C@H](O)[C@H]1C(=O)N[C@H](C(=O)O)CSSC[C@H](NC(=O)[C@@H](NC(=O)CNC(=O)[C@@H]1CCC(=O)N1)C(C)C)C(=O)N2 | inactive
CC(C)C[C@H]1CC(=O)N[C@H]2CSSC[C@H](NC(=O)[C@@H](NC(=O)[C@@H](NC(=O)CNC(=O)[C@@H]3CCC(=O)N3)C(C)C)CSSC[C@@H](C(=O)O)NC(=O)[C@@H]3[C@@H](O)CCN3C(=O)[C@H](Cc3cnc[nH]3)NC2=O)C(=O)NCC(=O)N[C@@H](Cc2ccc(O)cc2)C(=O)N[C@@H](CCCCN)C(=O)N1 | Active
